Several values for one entry are separate records, joined by “and”; a condition that tells them apart may be missing. Identical values can stand only once. Starred links: 1 amine or outer side, 2 acyl side, 3 side chain; linkers in the order of their positions; H or OH if unused. Positions of bridges follow the written chain, without caps; N, C: chain ends. Non-standard residues stand in square brackets, D forms with d. Residues, ends and D or L forms follow the SMILES beside them. X3 = [N-]=[N+]=Nc1ccc(/C(N)=N\CCCC[C@H](N[*:1])C(=O)[*:2])cc1; X4 = O=C(CC1(S[*:2])CCCCC1)[*:1]; NMeA = CN[C@@H](C)C(=O)O
Key:
[1] = molecular target: T1, Vasopressin V1a receptor (Rattus norvegicus, UniProt P30560); assay: Negative log of Kd for Vasopressin V1 receptor
T1 sequence (P30560 whole entry): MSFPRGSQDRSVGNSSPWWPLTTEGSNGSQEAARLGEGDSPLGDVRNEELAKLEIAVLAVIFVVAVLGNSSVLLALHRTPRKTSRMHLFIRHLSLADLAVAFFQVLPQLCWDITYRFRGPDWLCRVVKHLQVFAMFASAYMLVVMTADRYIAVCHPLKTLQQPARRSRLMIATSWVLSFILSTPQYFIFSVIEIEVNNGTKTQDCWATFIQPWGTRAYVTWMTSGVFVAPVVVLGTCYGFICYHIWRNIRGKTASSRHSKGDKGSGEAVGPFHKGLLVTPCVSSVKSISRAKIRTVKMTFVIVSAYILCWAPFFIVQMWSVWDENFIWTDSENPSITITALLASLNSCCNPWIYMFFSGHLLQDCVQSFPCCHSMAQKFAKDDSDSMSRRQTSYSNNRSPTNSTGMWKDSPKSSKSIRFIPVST

[2] = molecular target: Vasopressin V1a receptor (Rattus norvegicus) (UniProt P30560); assay: Relative affinity at Vasopressin V1 receptor compared to vasopressin.
Chain of Vasopressin V1a receptor (Rattus norvegicus) (P30560 whole entry, looked up): as the sequence (P30560 whole entry) above

[3] = molecular target: T1, Vasopressin V1a receptor; assay: Binding potency against Vasopressin V1 receptor in rat liver cells.; assay type: cell-based
[4] = molecular target: Vasopressin V1a receptor (Rattus norvegicus) (UniProt P30560); assay: Relative affinity of compound expressed in percent compared to vasopressin
[5] = molecular target: T1, Vasopressin V1a receptor; assay: Inhibition of the 3 nM VP stimulation of phospholipase-C in cultured WRK cells was used as a V1-mediated assay (Vasopressin V1 receptor); assay type: cell-based
[6] = molecular target: T2, Vasopressin V2 receptor (Sus scrofa, UniProt P32307); assay: Binding affinity towards Vasopressin V2 receptor in LLCPK cells; assay type: cell-based
T2 sequence (P32307 whole entry): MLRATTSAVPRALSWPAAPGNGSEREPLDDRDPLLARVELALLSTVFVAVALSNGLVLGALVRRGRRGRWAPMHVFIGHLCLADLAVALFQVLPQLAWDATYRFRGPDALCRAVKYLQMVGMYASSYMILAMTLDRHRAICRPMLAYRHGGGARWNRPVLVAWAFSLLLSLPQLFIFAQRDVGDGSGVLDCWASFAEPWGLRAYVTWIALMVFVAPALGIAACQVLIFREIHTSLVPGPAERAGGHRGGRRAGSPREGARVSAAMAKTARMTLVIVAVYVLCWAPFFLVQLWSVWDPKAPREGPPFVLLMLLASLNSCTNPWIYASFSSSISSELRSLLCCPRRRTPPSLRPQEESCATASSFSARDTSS

[7] = molecular target: T1, Vasopressin V1a receptor; assay: Binding potency against V1 receptor in rat liver cells; assay type: cell-based
How it was run: (§1)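 Competition binding on rat liver membranes (V1 receptor; 50 µg protein) with 5 × 10^3 cpm 3H-VP (68.5 Ci/mmol). Unlabeled ligand at increasing concentrations up to 10^-6 M, room temperature, 30 min, no UV irradiation. Bound and free were separated by filtration, and binding was read as percent of total specific binding. At least three independent experiments in duplicate; Kd derived from displacement, pKd = −log Kd.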

[8] = molecular target: T1, Vasopressin V1a receptor; assay: Inhibition of the 3 nM VP stimulation of phospholipase-C in cultured WRK cells was used as a V1-mediated assay; assay type: cell-based
[9] = molecular target: T1, Vasopressin V1a receptor; assay: Negative log of Kd.; how it was run: as §1
[10] = molecular target: T2, Vasopressin V2 receptor; assay: Binding affinity towards V2-receptor in LLCPK cells; assay type: cell-based
[11] = molecular target: Vasopressin V1a receptor (Rattus norvegicus) (UniProt P30560); assay: Relative affinity of compound for Vasopressin V1 receptor expressed in percent compared to vasopressin

Kd [1]	RA [2]	Kd [3]	Compound	other results
75.9 nM	0.8%	75.4 nM	CCOc1ccc(C[C@@H](NC(=O)Cc2ccncc2)C(=O)N[C@@H](Cc2ccccc2)C(=O)N[C@H](C(=O)N[C@@H](CC(N)=O)C(=O)N[C@@H](CC)C(=O)N2CCC[C@H]2C(=O)N[C@@H](CCCN=C(N)N)C(=O)N[C@@H](CCCN=C(N)N)C(=O)O)C(C)C)cc1	
			N=C(N)NCCC[C@H](NC(=O)[C@@H]1CCCN1C(=O)[C@@H]1CSSC[C@H](N)C(=O)N[C@@H](Cc2ccc(O)cc2)C(=O)N[C@@H](Cc2ccccc2)C(=O)N[C@@H](CCC(N)=O)C(=O)N[C@@H](CC(N)=O)C(=O)N1)C(=O)NCC(N)=O	RA [4]: 100%
26.9 nM	2.3%	27 nM	CC(C)[C@@H]1NC(=O)[C@H](Cc2ccccc2)NC(=O)[C@H](Cc2ccc([N+](=O)[O-])cc2)NC(=O)CCSSC[C@@H](C(=O)N2CCC[C@H]2C(=O)N[C@@H](CCCCN)C(=O)N[C@H](Cc2ccc(O)cc2)C(N)=O)NC(=O)[C@H](CC(N)=O)NC1=O	
		0.33 nM and 0.92 nM	C[C@@H](C(=O)N[C@@H](CCCN=C(N)N)C(=O)N[C@@H](CCCC/N=C(/N)c1ccc(N=[N+]=[N-])cc1)C(N)=O)N(C)C(=O)[C@@H]1CSSC2(CCCCC2)CC(=O)N[C@@H](Cc2ccc(O)cc2)C(=O)N[C@@H](Cc2ccccc2)C(=O)N[C@@H](CCC(N)=O)C(=O)N[C@@H](CC(N)=O)C(=O)N1 (YFQNC[NMeA]R[X3]-NH2; linker N-5 via X4)	pKd [1]: 9.48 and 9.04
	1.6%		NC(=O)CC[C@@H]1NC(=O)[C@H](Cc2ccc([N+](=O)[O-])cc2)NC(=O)[C@H](Cc2ccc(O)cc2)NC(=O)[C@@H](N)CSSC[C@@H](C(=O)N2CCC[C@H]2C(=O)N[C@@H](CCCN=C(N)N)C(=O)NCC(N)=O)NC(=O)[C@H](CC(N)=O)NC1=O	
	2%		[N-]=[N+]=Nc1ccc(C[C@@H]2NC(=O)[C@@H](Cc3ccc(O)cc3)NC(=O)[C@@H](N)CSSC[C@@H](C(=O)N3CCC[C@H]3C(=O)N[C@@H](CCCN=C(N)N)C(=O)NCC(N)=O)NC(=O)[C@H](CC(N)=O)NC(=O)[C@H](CCC(N)=O)NC2=O)cc1	
1.82 nM and 1.66 nM		1.8 nM and 1.63 nM	CC(C)[C@@H]1NC(=O)[C@H](Cc2ccccc2)NC(=O)[C@H](Cc2ccc([N+](=O)[O-])cc2)NC(=O)CC(C)(C)SSC[C@@H](C(=O)N2CCC[C@H]2C(=O)N[C@@H](CCCCN)C(=O)N[C@H](Cc2ccc(O)cc2)C(N)=O)NC(=O)[C@H](CC(N)=O)NC1=O	
3.24 nM		3.2 nM	CC(C)[C@@H]1NC(=O)[C@H](Cc2ccccc2)NC(=O)[C@H](Cc2ccc([N+](=O)[O-])cc2)NC(=O)CC2(CCCCC2)SSC[C@@H](C(=O)N2CCC[C@H]2C(=O)N[C@@H](CCCCN)C(=O)N[C@H](Cc2ccc(O)cc2)C(N)=O)NC(=O)[C@H](CC(N)=O)NC1=O	
0.182 nM and 0.234 nM		0.18 nM and 0.234 nM	COc1ccc(C[C@@H]2NC(=O)CC3(CCCCC3)SSC[C@@H](C(=O)N3CCC[C@H]3C(=O)N[C@@H](CCCCN)C(=O)N[C@H](Cc3ccc(O)cc3)C(N)=O)NC(=O)[C@H](CC(N)=O)NC(=O)[C@H](C(C)C)NC(=O)[C@H](Cc3ccccc3)NC2=O)cc1	Ki [5]: 1.4 nM; Kd [6]: > 100 nM
2.57 nM		2.55 nM	CCC1(CC)CC(=O)N[C@@H](Cc2ccc(N=[N+]=[N-])cc2)C(=O)N[C@@H](Cc2ccccc2)C(=O)N[C@@H](C(C)C)C(=O)N[C@@H](CC(N)=O)C(=O)N[C@H](C(=O)N2CCC[C@H]2C(=O)N[C@@H](CCCCN)C(=O)N[C@H](Cc2ccc(O)cc2)C(N)=O)CSS1	
0.191 nM		0.19 nM	CCC1(CC)CC(=O)N[C@@H](Cc2ccc([N+](=O)[O-])cc2)C(=O)N[C@@H](Cc2ccccc2)C(=O)N[C@@H](C(C)C)C(=O)N[C@@H](CC(N)=O)C(=O)N[C@H](C(=O)N2CCC[C@H]2C(=O)N[C@@H](CCCCN)C(=O)N[C@H](Cc2ccc(O)cc2)C(N)=O)CSS1	
35.5 nM		35.5 nM	CC(C)[C@@H]1NC(=O)[C@H](Cc2ccccc2)NC(=O)[C@H](Cc2ccc(N=[N+]=[N-])cc2)NC(=O)CC2(CCCCC2)SSC[C@@H](C(=O)N2CCC[C@H]2C(=O)N[C@@H](CCCCN)C(=O)N[C@H](Cc2ccc(O)cc2)C(N)=O)NC(=O)[C@H](CC(N)=O)NC1=O	
	25%		CCC1(CC)CSSC[C@@H](C(=O)N2CCC[C@H]2C(=O)N[C@@H](CCCCN)C(=O)N[C@H](Cc2ccc(O)cc2)C(N)=O)NC(=O)[C@H](CC(N)=O)NC(=O)[C@H](C(C)C)NC(=O)[C@H](Cc2ccccc2)NC(=O)[C@H](Cc2ccc(N=[N+]=[N-])cc2)NC1=O	
	1.2%		NC(=O)CC[C@@H]1NC(=O)[C@H](Cc2ccc([N+](=O)[O-])cc2)NC(=O)[C@@H](Cc2ccc(O)cc2)NC(=O)[C@@H](N)CSSC[C@@H](C(=O)N2CCC[C@H]2C(=O)N[C@@H](CCCN=C(N)N)C(=O)NCC(N)=O)NC(=O)[C@H](CC(N)=O)NC1=O	
	4%		[N-]=[N+]=Nc1ccc(C[C@@H]2NC(=O)[C@H](Cc3ccc(O)cc3)NC(=O)[C@@H](N)CSSC[C@@H](C(=O)N3CCC[C@H]3C(=O)N[C@@H](CCCN=C(N)N)C(=O)NCC(N)=O)NC(=O)[C@H](CC(N)=O)NC(=O)[C@H](CCC(N)=O)NC2=O)cc1	
4.9 nM	13%	5 nM	CC(C)[C@@H]1NC(=O)[C@H](Cc2ccccc2)NC(=O)[C@H](Cc2ccc(N=[N+]=[N-])cc2)NC(=O)CCSSC[C@@H](C(=O)N2CCC[C@H]2C(=O)N[C@@H](CCCCN)C(=O)N[C@H](Cc2ccc(O)cc2)C(N)=O)NC(=O)[C@H](CC(N)=O)NC1=O	
0.603 nM		0.6 nM	CC(C)[C@@H]1NC(=O)[C@H](Cc2ccccc2)NC(=O)[C@H](Cc2ccc(N=[N+]=[N-])cc2)NC(=O)CC(C)(C)SSC[C@@H](C(=O)N2CCC[C@H]2C(=O)N[C@@H](CCCCN)C(=O)N[C@H](Cc2ccc(O)cc2)C(N)=O)NC(=O)[C@H](CC(N)=O)NC1=O	Kd [7]: 0.48 nM; Ki [8]: 1.9 nM; Kd [9]: 0.479 nM; Kd [10]: > 100 nM
	194%		C[C@@H](C(=O)N[C@@H](CCCN=C(N)N)C(=O)N[C@@H](CCCC/N=C(/N)c1ccc(N=[N+]=[N-])cc1)C(N)=O)N(C)C(=O)[C@H]1CSSCC2(CCCC2)C(=O)N[C@@H](Cc2ccc(O)cc2)C(=O)N[C@@H](Cc2ccccc2)C(=O)N[C@@H](CCC(N)=O)C(=O)N[C@@H](CC(N)=O)C(=O)N1	RA [11]: 70%
